Structures are written as SMILES.

Data set [1] is described as follows: Inhibition of human electron transport chain complex 1 in human NCI-H1299 cells assessed as reduction in cellular ATP level measured after 24 hrs by CellTiter-Glo assay. The data set is classed as cell-based. A digest of the protocol:
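ATP-dependent luciferase luminescence read in H1299 cells, first without (M1) and then after adding the complex II substrate succinate (M2), to separate complex I block from downstream respiratory-chain inhibition or uncoupling.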
For orientation: ATP-based viability assays read luminescence as a measure of living cells.

A short description of data set [2]: Lipophilicity, logD of compound. The following applies: octanol/water.
Data set [3] is described as follows: Metabolic stability in rat hepatocyte assessed as maximum bioavailability measured up to 90 mins by LC-MS/MS analysis. The class given is ADME. The following applies: for Fh at 1.5 h: rat hepatocytes, read-out: Fmax.
Data set [4] can be described thus: Blood clearance in male Wistar rat at 0.3 to 5 mg/kg, iv and po by LC-MS/MS analysis. The following applies: dose 0.3-5 mg/kg. The data set is classed as ADME, organism-based.

As usually defined, the IC50 is the concentration at which inhibition is half-maximal. The logD is the decadic logarithm of the distribution of all forms, ionised or not, between an organic phase and buffer at a given pH. A lower logD goes with a more hydrophilic compound. Take `c1ccc2oc(-c3csc(C4CCN(Cc5cn6ccccc6n5)CC4)n3)cc2c1`: the 50% inhibitory concentration (IC50) in data set [1] (Homo sapiens, NCI-H1299, 24 h) was 340 nM. In data set [2], this molecule gave a logD of 2.9.

As to `CC(C)(c1nc2ccccc2[nH]1)N1CCC(c2nc(-c3cc4ccccc4o3)cs2)CC1`, the half-maximal inhibitory concentration (IC50) in data set [1] (Homo sapiens, NCI-H1299, 24 h) stood at 3000 nM. This molecule returned a logD in data set [2] of 3.8.

As to `Fc1cccc2[nH]c(CN3CCC(c4nc(-c5cc6ccccc6o5)cs4)CC3)nc12`, the IC50 in data set [1] (Homo sapiens, NCI-H1299, 24 h) is 325 nM. The molecule further yielded a logD in data set [2] of 3.7. Also, the Fh at 1.5 h in data set [3] is 57%. Further, in data set [4], the clearance was 18.3 mL/min/kg.

On to `CCn1c(CN2CCC(c3nc(-c4cc5ccccc5o4)cs3)CC2)nc2ccccc21`, for which, in data set [1] (Homo sapiens, NCI-H1299, 24 h), the IC50 is above 30000 nM. Further, the logD in data set [2] worked out at 3.4.

`CN(C(=O)CN1CCC(c2nc(-c3cc4ccccc4o3)cs2)CC1)c1ccncc1`: the IC50 in data set [1] (Homo sapiens, NCI-H1299, 24 h) amounted to 96 nM. In data set [2], this molecule had a log distribution coefficient (logD) of 3. Further, the Fh at 1.5 h in data set [3] came to 10%.

Regarding `O=C(CN1CCC(c2nc(-c3cc4ccccc4o3)cs2)CC1)Nc1ccncc1`, the half-maximal inhibitory concentration (IC50) in data set [1] (Homo sapiens, NCI-H1299, 24 h) amounted to 70 nM.

As for `O=C(CN1CCC(c2nc(-c3cc4ccccc4o3)cs2)CC1)Nc1ccccc1F`, the IC50 in data set [1] (Homo sapiens, NCI-H1299, 24 h) stood at 3240 nM.

In the case of `Fc1ccc2cc(-c3csc(C4CCN(Cc5nc6ccccc6[nH]5)CC4)n3)oc2c1`, the half-maximal inhibitory concentration (IC50) in data set [1] (Homo sapiens, NCI-H1299, 24 h) was determined as 500 nM. Further, the logD in data set [2] turned out to be 3.5.

For the molecule `N#Cc1ccc2oc(-c3csc(C4CCN(Cc5nc6ccccc6[nH]5)CC4)n3)cc2c1`, the IC50 in data set [1] (Homo sapiens, NCI-H1299, 24 h) was determined as 2000 nM. In addition, in data set [2], the log distribution coefficient (logD) worked out at 3.

Regarding `Cc1ccc2[nH]c(CN3CCC(c4nc(-c5cc6ccccc6o5)cs4)CC3)nc2n1`, in data set [1] (Homo sapiens, NCI-H1299, 24 h), the IC50 worked out at 300 nM. The logD in data set [2] stood at 3.

`c1ccc2oc(-c3csc(C4CCN(Cc5cn6cccnc6n5)CC4)n3)cc2c1`: the IC50 in data set [1] (Homo sapiens, NCI-H1299, 24 h) was found to be 730 nM. Also, the pH-dependent lipophilicity (logD) in data set [2] was determined as 2.5.

For the molecule `c1ccc2oc(-c3csc(C4CCN(Cc5cn6ncccc6n5)CC4)n3)cc2c1`, the IC50 in data set [1] (Homo sapiens, NCI-H1299, 24 h) was 300 nM. In data set [2], this molecule yielded a log distribution coefficient (logD) of 3.1.

Consider `CCc1nccc(NC(=O)CN2CCC(c3nc(-c4cc5ccccc5o4)cs3)CC2)c1Cl`, for which the IC50 in data set [1] (Homo sapiens, NCI-H1299, 24 h) was found to be 102 nM.

As for `O=C(CN1CCC(c2nc(-c3cc4ccccc4o3)cs2)CC1)Nc1cccc(C(F)(F)F)c1`, the IC50 in data set [1] (Homo sapiens, NCI-H1299, 24 h) is 3280 nM.

As to `c1ccc2oc(-c3csc(C4CCN(Cc5ncc[nH]5)CC4)n3)cc2c1`, the IC50 in data set [1] (Homo sapiens, NCI-H1299, 24 h) turned out to be 4000 nM. In addition, in data set [2], the logD is 2.6.

`c1ccc2oc(-c3csc(C4CCN(Cc5nc6ccccc6o5)CC4)n3)cc2c1`: the half-inhibitory concentration (IC50) in data set [1] (Homo sapiens, NCI-H1299, 24 h) was found to be 1720 nM. Besides, the logD in data set [2] amounted to 4.6.

On to `c1ccc2[nH]c(CN3CCC(c4nc(-c5cc6ncccc6o5)cs4)CC3)nc2c1`, for which, in data set [1] (Homo sapiens, NCI-H1299, 24 h), the IC50 was found to be 770 nM. This molecule also had a pH-dependent lipophilicity (logD) in data set [2] of 2.4.

With `c1ccc2[nH]c(CN3CCC(c4nc(-c5nc6ccccc6s5)cs4)CC3)nc2c1`, the IC50 in data set [1] (Homo sapiens, NCI-H1299, 24 h) worked out at 710 nM. In data set [2], this molecule yielded a pH-dependent lipophilicity (logD) of 3.1.

As to `c1ccc2oc(-c3csc(C4CCN(Cc5nc6ccccc6s5)CC4)n3)cc2c1`, the IC50 in data set [1] (Homo sapiens, NCI-H1299, 24 h) was 1760 nM. Further, in data set [2], the log distribution coefficient (logD) worked out at 5.6.

Take `N#Cc1ccc2nc(CN3CCC(c4nc(-c5cc6ccccc6o5)cs4)CC3)[nH]c2c1`: the IC50 in data set [1] (Homo sapiens, NCI-H1299, 24 h) was 860 nM. The molecule further gave a log distribution coefficient (logD) in data set [2] of 3.4.

`Cn1c(CN2CCC(c3nc(-c4cc5ccccc5o4)cs3)CC2)nc2ccccc21`: the IC50 in data set [1] (Homo sapiens, NCI-H1299, 24 h) turned out to be 700 nM. Also, in data set [2], the log distribution coefficient (logD) was 4.3.

Consider `O=C(c1nc2ccccc2[nH]1)N1CCC(c2nc(-c3cc4ccccc4o3)cs2)CC1`, for which, in data set [1] (Homo sapiens, NCI-H1299, 24 h), the IC50 is 3000 nM. For the same molecule, the logD in data set [2] was 4.3.

Turning to `c1ccc2oc(-c3csc(C4CCN(Cc5nc6ncncc6[nH]5)CC4)n3)cc2c1`, in data set [1] (Homo sapiens, NCI-H1299, 24 h), the half-maximal inhibitory concentration (IC50) came out at 80 nM. In data set [2], this molecule returned a logD of 2.6.

Turning to `c1ccc(-c2csc(C3CCN(Cc4nc5ccccc5[nH]4)CC3)n2)cc1`, the IC50 in data set [1] (Homo sapiens, NCI-H1299, 24 h) worked out at 10000 nM. This molecule registered a logD in data set [2] of 3.

Consider `c1ccc(-c2c[nH]c(CN3CCC(c4nc(-c5cc6ccccc6o5)cs4)CC3)n2)cc1`, for which, in data set [1] (Homo sapiens, NCI-H1299, 24 h), the IC50 was found to be 860 nM. Moreover, the logD in data set [2] turned out to be 3.7.

Take `c1coc(-c2csc(C3CCN(Cc4nc5ccccc5[nH]4)CC3)n2)c1`: the IC50 in data set [1] (Homo sapiens, NCI-H1299, 24 h) was above 30000 nM. The molecule further displayed a logD in data set [2] of 2.6.

Turning to `CC(C)(C(=O)Nc1cccc(F)c1)N1CCC(c2nc(-c3cc4ccccc4o3)cs2)CC1`, the IC50 in data set [1] (Homo sapiens, NCI-H1299, 24 h) was above 30000 nM. The same molecule returned a logD in data set [2] of 5.7. Also, the Fh at 1.5 h in data set [3] is 55%.

Consider `Fc1cnc2nc(CN3CCC(c4nc(-c5cc6ccccc6o5)cs4)CC3)[nH]c2c1`, for which, in data set [1] (Homo sapiens, NCI-H1299, 24 h), the half-maximal inhibitory concentration (IC50) amounted to 300 nM. The molecule also yielded a pH-dependent lipophilicity (logD) in data set [2] of 3.1.

In the case of `O=C(CN1CCC(c2nc(-c3cc4ccccc4o3)cs2)CC1)Nc1cccc(F)c1`, the IC50 in data set [1] (Homo sapiens, NCI-H1299, 24 h) came to 420 nM.

Regarding `Cn1c(-c2csc(C3CCN(Cc4nc5ccccc5[nH]4)CC3)n2)nc2ccccc21`, the IC50 in data set [1] (Homo sapiens, NCI-H1299, 24 h) amounted to 20000 nM. In data set [2], this molecule returned a logD of 2.5.

As for `c1ccc2oc(-c3csc(C4CCN(c5nnc(-c6ccncc6)o5)CC4)n3)cc2c1`, the IC50 in data set [1] (Homo sapiens, NCI-H1299, 24 h) is 13400 nM. The logD in data set [2] came out at 3.3. The Fh at 1.5 h in data set [3] was found to be 44%.

Take `c1ccc2oc(-c3csc(C4CCN(Cc5cn6ccncc6n5)CC4)n3)cc2c1`: the 50% inhibitory concentration (IC50) in data set [1] (Homo sapiens, NCI-H1299, 24 h) stood at 390 nM. This molecule also yielded a logD in data set [2] of 2.7.

In the case of `O=C(CN1CCC(c2nc(-c3cc4ccccc4o3)cs2)CC1)Nc1cncs1`, the concentration for half-maximal inhibition (IC50) in data set [1] (Homo sapiens, NCI-H1299, 24 h) amounted to 155 nM.

For the molecule `Cc1ccnc2nc(CN3CCC(c4nc(-c5cc6ccccc6o5)cs4)CC3)[nH]c12`, in data set [1] (Homo sapiens, NCI-H1299, 24 h), the IC50 was determined as 300 nM. In data set [2], this molecule displayed a logD of 3.

For `c1ccc2oc(-c3csc(C4CCN(Cc5nc6ccccc6[nH]5)CC4)n3)cc2c1`, in data set [1] (Homo sapiens, NCI-H1299, 24 h), the IC50 was 200 nM. In data set [2], this molecule yielded a pH-dependent lipophilicity (logD) of 3.4.

For the molecule `O=C(CN1CCC(c2nc(-c3cc4ccccc4o3)cs2)CC1)Nc1ccccc1`, the IC50 in data set [1] (Homo sapiens, NCI-H1299, 24 h) was 882 nM.

Take `Cc1nsc(NC(=O)C(C)N2CCC(c3nc(-c4cc5ccccc5o4)cs3)CC2)c1Cl` (racemic): the IC50 in data set [1] (Homo sapiens, NCI-H1299, 24 h) was 77 nM. This molecule yielded a logD in data set [2] of 5.6. Besides, the Fh at 1.5 h in data set [3] was 61%. The clearance in data set [4] is 118 mL/min/kg.

With `CC(c1nc2ccccc2[nH]1)N1CCC(c2nc(-c3cc4ccccc4o3)cs2)CC1` (racemic), in data set [1] (Homo sapiens, NCI-H1299, 24 h), the 50% inhibitory concentration (IC50) came out at 400 nM. Further, in data set [2], the logD was 3.7.

Regarding `CCc1nccc(N2CCC(N3CCC(c4nc(-c5cc6ccccc6o5)cs4)CC3)C2=O)c1Cl` (single isomer, unassigned; form 1), the IC50 in data set [1] (nci-h1299) came to 14 nM. Further, the logD in data set [2] came out at 4.2. Besides, in data set [3], the Fh at 1.5 h amounted to 40%. Further, the clearance in data set [4] was 45 mL/min/kg.

For the molecule `CCc1nccc(N2CCC(N3CCC(c4nc(-c5cc6ccccc6o5)cs4)CC3)C2=O)c1Cl` (single isomer, unassigned; form 2), the IC50 in data set [1] (nci-h1299) came to 950 nM. Also, the Fmax in data set [3] (hepatocytes, 1.5 h) stood at 43%.
